From ChEMBL document CHEMBL1140117, “Structure-activity relationship studies for the peptide portion of the bladder epithelial cell antiproliferative factor from interstitial cystitis patients” (2008) come the findings set out here.

Activity calls are given as the source filed them. Starred links: 1 amine or outer side, 2 acyl side, 3 side chain; linkers in the order of their positions; H or OH if unused. Positions of bridges follow the written chain, without caps; N, C: chain ends. Non-standard residues stand in square brackets, D forms with d. Residues, ends and D or L forms follow the SMILES beside them. *: point of attachment. X3 = CC(=O)N[C@H]1[C@@H](O[C@H](C)[C@H](NO[*:2])C(=O)[*:1])O[C@H](CO)[C@H](O)[C@@H]1O[C@@H]1O[C@H](CO)[C@H](O)[C@H](O)[C@H]1O; X1 = CC(=O)N[C@@H]1[C@@H](O[C@@H]2O[C@H](CO)[C@H](O)[C@H](O)[C@H]2O)[C@@H](O)[C@@H](CO)O[C@@H]1*; X2 = CC1(C)OC[C@@H](C(=O)[*:2])N1[*:1]; NMeA = CN[C@@H](C)C(=O)O

The first experiment deals with Epithelial cell. The experiment can be described thus: Antiproliferative activity against human bladder epithelial cells assessed as inhibition of [3H]thymidine incorporation at <25 uM after 48 hrs relative to as-APF. Format: functional, cell-based. The gist of the method: (§1)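 Primary normal human bladder epithelial cells, explanted from cystoscopy biopsies, plated at 1.5 × 10⁴ cells/well in MEM with 10% heat-inactivated FBS. Congeners dissolved in acetonitrile/water (1:1), added in serum-free MEM in 10-fold dilutions up to the 25 µM assay cutoff. Incubated 48 h at 37 °C, 5% CO₂. ³H-thymidine uptake counted on filters. Activity expressed relative to the standard control run on each plate. Triplicates, at least two runs, ANOVA.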
A general note: Incorporation of labelled thymidine or its analogues reports DNA synthesis.
As to `CC(=O)N[C@H]1[C@@H](O[C@H](C)[C@H](N)C(=O)N[C@H](C(=O)N2CCC[C@H]2C(=O)N[C@@H](C)C(=O)N[C@@H](C)C(=O)N[C@H](C(=O)N[C@H](C(=O)N[C@@H](C)C(=O)N[C@H](C(=O)O)C(C)C)C(C)C)C(C)C)C(C)C)O[C@H](CO)[C@H](O)[C@@H]1O[C@@H]1O[C@H](CO)[C@H](O)[C@H](O)[C@H]1O` (H-T(X1)VPAAVVAV-OH), the result was inactive. For `CC(=O)N[C@H]1[C@@H](O[C@H](C)[C@@H]2NOC(=O)[C@H](C)NC(=O)[C@H](C(C)C)NC(=O)[C@H](C(C)C)NC(=O)[C@H](C(C)C)NC(=O)[C@H](C)NC(=O)[C@H](C)NC(=O)[C@@H]3CCCN3C(=O)[C@H](C(C)C)NC2=O)O[C@H](CO)[C@H](O)[C@@H]1O[C@@H]1O[C@H](CO)[C@H](O)[C@H](O)[C@H]1O` (VPAAVVVA; linker N-C via X3), the result was inactive. Consider `CC(=O)N[C@H]1[C@@H](O[C@H](C)[C@H](N)C(=O)N[C@H](C(=O)N2[C@H](C(=O)N[C@@H](C)C(=O)N[C@@H](C)C(=O)N[C@H](C(=O)N[C@H](C(=O)N[C@H](C(=O)N[C@@H](C)C(=O)O)C(C)C)C(C)C)C(C)C)COC2(C)C)C(C)C)O[C@H](CO)[C@H](O)[C@@H]1O[C@@H]1O[C@H](CO)[C@H](O)[C@H](O)[C@H]1O` (H-T(X1)V[X2]AAVVVA-OH), for which the result was inactive. `CC(=O)N[C@H]1[C@@H](O[C@H](C)[C@H](N)C(=O)N[C@H](C(=O)N2CCC[C@H]2C(=O)N[C@@H](C)C(=O)N[C@@H](C)C(=O)N[C@H](C(=O)N[C@H](C(=O)N[C@H](C(=O)N[C@@H](C)C(=O)N[C@@H](CCC(=O)O)C(=O)O)C(C)C)C(C)C)C(C)C)C(C)C)O[C@H](CO)[C@H](O)[C@@H]1O[C@@H]1O[C@H](CO)[C@H](O)[C@H](O)[C@H]1O` (H-T(X1)VPAAVVVAE-OH): the outcome was inactive. Same read-out and setting: the same measure for `CC(=O)N[C@H]1[C@@H](O[C@H](C)[C@H](N)C(=O)N[C@H](C(=O)N2CCC[C@H]2C(=O)NCCCCCCCCCCCC(=O)O)C(C)C)O[C@H](CO)[C@H](O)[C@@H]1O[C@@H]1O[C@H](CO)[C@H](O)[C@H](O)[C@H]1O`: “inactive”; for `CC(=O)N[C@H]1[C@@H](O[C@H](C)[C@H](N)C(=O)N[C@H](C(=O)N2CCC[C@H]2C(=O)N[C@@H](C)C(=O)NCC(=O)N[C@H](C(=O)N[C@H](C(=O)N[C@H](C(=O)NCC(=O)O)C(C)C)C(C)C)C(C)C)C(C)C)O[C@H](CO)[C@H](O)[C@@H]1O[C@@H]1O[C@H](CO)[C@H](O)[C@H](O)[C@H]1O` (H-T(X1)VPAGVVVG-OH): “inactive”; for `CC(=O)N[C@H]1[C@@H](O[C@H](C)[C@H](N)C(=O)N[C@H](C(=O)N2CCC[C@H]2C(=O)N[C@@H](C)C(=O)N[C@@H](C)C(=O)N[C@H](C(=O)N[C@H](C(=O)N[C@H](C(=O)N[C@@H](C)C(=O)N[C@@H](CCCCN)C(=O)O)C(C)C)C(C)C)C(C)C)C(C)C)O[C@H](CO)[C@H](O)[C@@H]1O[C@@H]1O[C@H](CO)[C@H](O)[C@H](O)[C@H]1O` (H-T(X1)VPAAVVVAK-OH): “inactive”.

Regarding `CC[C@H](C)[C@H](NC(=O)[C@H](C)NC(=O)[C@H](C)NC(=O)[C@@H]1CCCN1C(=O)[C@@H](NC(=O)[C@@H](N)[C@@H](C)O[C@H]1O[C@H](CO)[C@H](O)[C@H](O[C@@H]2O[C@H](CO)[C@H](O)[C@H](O)[C@H]2O)[C@H]1NC(C)=O)C(C)C)C(=O)N[C@H](C(=O)N[C@H](C(=O)N[C@@H](C)C(=O)O)[C@@H](C)CC)C(C)C` (H-T(X1)VPAAIVIA-OH), the outcome was inactive. Regarding `CC(=O)N[C@H]1[C@@H](O[C@H](C)[C@H](N)C(=O)N[C@H](C(=O)N2CCC[C@@H]2C(=O)N[C@@H](C)C(=O)N[C@@H](C)C(=O)N[C@H](C(=O)N[C@H](C(=O)N[C@H](C(=O)N[C@@H](C)C(=O)O)C(C)C)C(C)C)C(C)C)C(C)C)O[C@H](CO)[C@H](O)[C@@H]1O[C@@H]1O[C@H](CO)[C@H](O)[C@H](O)[C@H]1O`, the result was inactive. Regarding `CC(=O)N[C@H]1[C@@H](O[C@H](C)[C@H](N)C(=O)N[C@H](C(=O)N2CCC[C@H]2C(=O)N[C@@H](C)C(=O)N[C@@H](C)C(=O)N[C@H](C(=O)N[C@H](C(=O)O)C(C)C)C(C)C)C(C)C)O[C@H](CO)[C@H](O)[C@@H]1O[C@@H]1O[C@H](CO)[C@H](O)[C@H](O)[C@H]1O` (H-T(X1)VPAAVV-OH), the outcome was inactive. Regarding `CC(=O)N[C@H]1[C@@H](O[C@H](C)[C@H](N)C(=O)N[C@@H](CC(C)C)C(=O)N2CCC[C@H]2C(=O)N[C@@H](C)C(=O)N[C@@H](C)C(=O)N[C@H](C(=O)N[C@H](C(=O)N[C@H](C(=O)N[C@@H](C)C(=O)O)C(C)C)C(C)C)C(C)C)O[C@H](CO)[C@H](O)[C@@H]1O[C@@H]1O[C@H](CO)[C@H](O)[C@H](O)[C@H]1O` (H-T(X1)LPAAVVVA-OH), the result was inactive. On the same count and under the same terms, the same measure for `CC(=O)N[C@H]1[C@@H](O[C@H](C)[C@H](N)C(=O)N[C@H](C(=O)N2CCC[C@H]2C(=O)N[C@@H](C)C(=O)N[C@@H](C)C(=O)N[C@H](C(=O)N[C@@H](C(=O)N[C@H](C(=O)N[C@@H](C)C(=O)O)C(C)C)C(C)C)C(C)C)C(C)C)O[C@H](CO)[C@H](O)[C@@H]1O[C@@H]1O[C@H](CO)[C@H](O)[C@H](O)[C@H]1O`: “inactive”; for `CC(=O)N[C@H]1[C@@H](O[C@H](C)[C@H](N)C(=O)N[C@@H](Cc2ccc(O)cc2)C(=O)N2CCC[C@H]2C(=O)N[C@@H](C)C(=O)N[C@@H](C)C(=O)N[C@H](C(=O)N[C@H](C(=O)N[C@H](C(=O)N[C@@H](C)C(=O)O)C(C)C)C(C)C)C(C)C)O[C@H](CO)[C@H](O)[C@@H]1O[C@@H]1O[C@H](CO)[C@H](O)[C@H](O)[C@H]1O` (H-T(X1)YPAAVVVA-OH): “inactive”.

`CC(=O)N[C@H]1[C@@H](O[C@H](C)[C@H](N)C(=O)N[C@H](C(=O)N2CCC[C@H]2C(=O)N[C@@H](C)C(=O)N[C@@H](C)C(=O)O)C(C)C)O[C@H](CO)[C@H](O)[C@@H]1O[C@@H]1O[C@H](CO)[C@H](O)[C@H](O)[C@H]1O` (H-T(X1)VPAA-OH): the result was inactive.

System in the next experiment: not listed separately
Nature of the experiment: Antiproliferative activity against human bladder epithelial cells assessed as inhibition of [3H]thymidine incorporation after 48 hrs relative to as-APF. Type of experiment: functional, Epithelial cell. Further details: scale not given: the % may be the effect or the level left. The gist of the method:
as §1
Turning to `CC(=O)N[C@H]1[C@@H](O[C@H](C)[C@H](N)C(=O)N[C@H](C(=O)N2CCC[C@H]2C(=O)N[C@@H](C)C(=O)N[C@@H](CO)C(=O)N[C@H](C(=O)N[C@H](C(=O)N[C@H](C(=O)N[C@@H](CO)C(=O)O)C(C)C)C(C)C)C(C)C)C(C)C)O[C@H](CO)[C@H](O)[C@@H]1O[C@@H]1O[C@H](CO)[C@H](O)[C@H](O)[C@H]1O` (H-T(X1)VPASVVVS-OH), the Activity stood at 0.2%. Still for that read-out and setting: the same measure for `CC(=O)N[C@H]1[C@@H](O[C@H](C)[C@H](N)C(=O)N[C@H](C(=O)N2CCC[C@H]2C(=O)N[C@@H](C)C(=O)N[C@@H](C)C(=O)N[C@H](C(=O)N[C@H](C(=O)N[C@H](C(=O)N[C@@H](C)C(=O)N[C@@H](CS)C(=O)O)C(C)C)C(C)C)C(C)C)C(C)C)O[C@H](CO)[C@H](O)[C@@H]1O[C@@H]1O[C@H](CO)[C@H](O)[C@H](O)[C@H]1O` (H-T(X1)VPAAVVVAC-OH): 1%; for `CC(=O)N[C@H]1[C@@H](OC[C@H](N)C(=O)N[C@H](C(=O)N2CCC[C@H]2C(=O)N[C@@H](C)C(=O)N[C@@H](C)C(=O)N[C@H](C(=O)N[C@H](C(=O)N[C@H](C(=O)N[C@@H](C)C(=O)O)C(C)C)C(C)C)C(C)C)C(C)C)O[C@H](CO)[C@H](O)[C@@H]1O[C@@H]1O[C@H](CO)[C@H](O)[C@H](O)[C@H]1O` (H-S(X1)VPAAVVVA-OH): 0.01%. `CC(=O)N[C@H]1[C@@H](O[C@H](C)[C@H](N)C(=O)N[C@H](C(=O)N(C)[C@@H](C)C(=O)N[C@@H](C)C(=O)N[C@@H](C)C(=O)N[C@H](C(=O)N[C@H](C(=O)N[C@H](C(=O)N[C@@H](C)C(=O)O)C(C)C)C(C)C)C(C)C)C(C)C)O[C@H](CO)[C@H](O)[C@@H]1O[C@@H]1O[C@H](CO)[C@H](O)[C@H](O)[C@H]1O` (H-T(X1)V[NMeA]AAVVVA-OH): the Activity amounted to 0.05%.

`CC(=O)N[C@H]1[C@@H](O[C@H](C)[C@H](N)C(=O)N[C@H](C(=O)N2CCC[C@H]2C(=O)N[C@@H](C)C(=O)N[C@@H](C)C(=O)N[C@H](C(=O)N[C@H](C(=O)N[C@H](C(=O)O)C(C)C)C(C)C)C(C)C)C(C)C)O[C@H](CO)[C@H](O)[C@@H]1O[C@@H]1O[C@H](CO)[C@H](O)[C@H](O)[C@H]1O` (H-T(X1)VPAAVVV-OH): the Activity turned out to be 100%. On the same count and under the same terms, the same measure for `CC(=O)N[C@H]1[C@@H](O[C@H](C)[C@H](N)C(=O)N[C@H](C(=O)N[C@@H](C)C(=O)N[C@@H](C)C(=O)N[C@@H](C)C(=O)N[C@H](C(=O)N[C@H](C(=O)N[C@H](C(=O)N[C@@H](C)C(=O)O)C(C)C)C(C)C)C(C)C)C(C)C)O[C@H](CO)[C@H](O)[C@@H]1O[C@@H]1O[C@H](CO)[C@H](O)[C@H](O)[C@H]1O` (H-T(X1)VAAAVVVA-OH): 0.3%.

For `CC(=O)N[C@H]1[C@@H](OC[C@H](N)C(=O)N[C@@H](CC(C)C)C(=O)N2CCC[C@H]2C(=O)N[C@@H](C)C(=O)N[C@@H](C)C(=O)N[C@H](C(=O)N[C@H](C(=O)N[C@H](C(=O)N[C@@H](C)C(=O)O)C(C)C)C(C)C)C(C)C)O[C@H](CO)[C@H](O)[C@@H]1O[C@@H]1O[C@H](CO)[C@H](O)[C@H](O)[C@H]1O` (H-S(X1)LPAAVVVA-OH), the Activity is listed as 1%. On the same count and under the same terms, to `CC(=O)N[C@H]1[C@@H](O[C@H](C)[C@H](N)C(=O)N[C@H](C(=O)N2CCC[C@H]2C(=O)N[C@@H](C)C(=O)N[C@@H](C)C(=O)N[C@@H](C)C(=O)N[C@@H](C)C(=O)N[C@@H](C)C(=O)N[C@@H](C)C(=O)O)C(C)C)O[C@H](CO)[C@H](O)[C@@H]1O[C@@H]1O[C@H](CO)[C@H](O)[C@H](O)[C@H]1O` (H-T(X1)VPAAAAAA-OH) belongs 1%.
